Laboratory results as given in ChEMBL document CHEMBL1157930, “Design, synthesis, biological evaluation and computational investigation of novel inhibitors of dihydrofolate reductase of opportunistic pathogens” (Bioorg Med Chem, 2010).

What was measured:
[1] = target: T1, Dihydrofolate reductase (Rattus norvegicus) (UniProt Q920D2); test: Inhibition of rat liver DHFR at IC50 by continuous spectrophotometric assay
T1 sequence (whole entry): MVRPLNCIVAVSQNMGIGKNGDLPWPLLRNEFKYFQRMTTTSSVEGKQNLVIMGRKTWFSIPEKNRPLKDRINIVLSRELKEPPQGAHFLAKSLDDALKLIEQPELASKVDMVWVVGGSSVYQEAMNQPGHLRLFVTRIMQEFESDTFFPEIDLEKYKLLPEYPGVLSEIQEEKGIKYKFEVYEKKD
Procedure, shortened: (§1)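 Continuous spectrophotometric assay of pathogen (pc, tg, ma) or rat liver DHFR. NADPH oxidation was followed at 340, at 37 °C, with substrate and cofactor both saturating. […]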

[2] = target: T2, Bifunctional dihydrofolate reductase-thymidylate synthase (Toxoplasma gondii) (UniProt Q07422); test: Inhibition of Toxoplasma gondii DHFR by continuous spectrophotometric assay
T2 sequence (whole entry): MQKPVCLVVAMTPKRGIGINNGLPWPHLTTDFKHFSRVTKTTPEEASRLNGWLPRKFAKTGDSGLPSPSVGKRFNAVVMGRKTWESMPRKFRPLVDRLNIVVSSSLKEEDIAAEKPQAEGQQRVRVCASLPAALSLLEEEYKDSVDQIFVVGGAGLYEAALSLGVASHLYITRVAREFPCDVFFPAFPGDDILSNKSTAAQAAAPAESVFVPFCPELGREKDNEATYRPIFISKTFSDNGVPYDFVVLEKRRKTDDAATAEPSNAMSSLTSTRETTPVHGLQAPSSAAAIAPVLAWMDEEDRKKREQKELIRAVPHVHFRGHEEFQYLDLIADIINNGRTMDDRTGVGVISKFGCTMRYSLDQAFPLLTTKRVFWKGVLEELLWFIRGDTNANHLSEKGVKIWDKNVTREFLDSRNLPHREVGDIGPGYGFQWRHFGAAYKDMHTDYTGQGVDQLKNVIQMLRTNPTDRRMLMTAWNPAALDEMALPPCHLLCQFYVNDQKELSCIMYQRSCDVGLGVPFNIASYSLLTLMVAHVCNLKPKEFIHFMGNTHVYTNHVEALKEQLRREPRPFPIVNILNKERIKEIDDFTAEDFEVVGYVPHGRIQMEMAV
Procedure, shortened: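 Toxoplasma gondii DHFR was assayed continuously by spectrophotometry, following NADPH oxidation at 340 at 37 °C with saturating substrate and cofactor, in triplicate. […]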

[3] = target: T2, Bifunctional dihydrofolate reductase-thymidylate synthase (Toxoplasma gondii); test: Inhibition of Toxoplasma gondii DHFR at IC50 by continuous spectrophotometric assay; set-up: concentration or dose not given beside the values; procedure, shortened: as §1
[4] = target: T3, Dihydrofolate reductase (Mycobacterium avium) (UniProt O30463); test: Inhibition of Mycobacterium avium DHFR at IC50 by continuous spectrophotometric assay; procedure, shortened: as §1
T3 sequence (whole entry): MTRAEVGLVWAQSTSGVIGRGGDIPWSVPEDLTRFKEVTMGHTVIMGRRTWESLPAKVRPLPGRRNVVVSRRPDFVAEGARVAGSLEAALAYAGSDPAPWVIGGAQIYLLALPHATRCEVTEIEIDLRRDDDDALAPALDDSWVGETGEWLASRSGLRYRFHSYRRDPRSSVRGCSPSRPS

[5] = target: T4, Dihydrofolate reductase (Pneumocystis carinii) (UniProt P16184); test: Inhibition of Pneumocystis carinii DHFR at IC50 by continuous spectrophotometric assay; procedure, shortened: as §1
T4 sequence (whole entry): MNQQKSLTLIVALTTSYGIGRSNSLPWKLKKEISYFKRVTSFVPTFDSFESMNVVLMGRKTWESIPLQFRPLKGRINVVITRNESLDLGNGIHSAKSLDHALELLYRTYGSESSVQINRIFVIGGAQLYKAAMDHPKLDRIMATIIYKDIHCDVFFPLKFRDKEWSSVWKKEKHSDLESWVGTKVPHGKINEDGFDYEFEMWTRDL

[6] = Selectivity ratio of IC50 for rat liver DHFR to IC50 for Mycobacterium avium DHFR
Procedure, shortened: (§2)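 The ratio is rat liver DHFR IC50 divided by pathogen DHFR IC50. Both IC50s come from triplicate continuous spectrophotometric assays following NADPH oxidation at 37 °C, with substrate and cofactor saturating.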

[7] = Selectivity ratio of IC50 for rat liver DHFR to IC50 for Pneumocystis carinii DHFR; procedure, shortened: as §2
[8] = Selectivity ratio of IC50 for rat liver DHFR to IC50 for Toxoplasma gondii DHFR; procedure, shortened: as §2

Question: With COc1ccc(NCc2cnc(N)nc2N)cc1 as the compound, how does the inhibition [1] read?
Answer: 0%

Question: And the Activity [2]?
Answer: 44 µM

Question: And the inhibition [3]?
Answer: 7%

Question: And the inhibition [4]?
Answer: 0%

Question: With COc1cc(COc2cc(N)nc(N)n2)cc(OC)c1OC as the compound, how does the inhibition [1] read?
Answer: 12%

Question: What about the Activity [2] of the same compound?
Answer: 145 µM

Question: And the inhibition [5]?
Answer: 0%

Question: What about the inhibition [3] of the same compound?
Answer: 10%

Question: And the inhibition [4]?
Answer: 12%

Question: Which Activity [2] does the source give for COc1ccc(C(=O)/C=C/c2cnc(N)nc2N)cc1 here?
Answer: 151 µM

Question: What about the inhibition [5] of the same compound?
Answer: 4%

Question: What about the inhibition [3] of the same compound?
Answer: 15%

Question: What about the inhibition [4] of the same compound?
Answer: 14%

Question: Which Ratio IC50 [6] does the source give for Nc1nc(N)c2cc(COC(=O)c3c4ccccc4cc4ccccc34)ccc2n1 here?
Answer: 0.21

Question: And the IC50 selectivity ratio (rat liver / P. carinii DHFR) [7]?
Answer: 0.43

Question: And the Activity [2]?
Answer: 0.67 µM

Question: What about the Ratio IC50 [8] of the same compound?
Answer: 0.31

Question: Which results are given for Nc1ncc(CN2c3ccccc3C=Cc3ccccc32)c(N)n1?
Answer: inhibition [1]: 15%; Ratio IC50 [6]: > 20; IC50 selectivity ratio (rat liver / P. carinii DHFR) [7]: > 5; Activity [2]: 8.07 µM; Ratio IC50 [8]: > 16

Question: For Nc1nc(N)nc(CN2c3ccccc3Sc3ccc(Cl)cc32)n1, which inhibition [1] is on record?
Answer: 8%

Question: What about the Activity [2] of the same compound?
Answer: 397 µM

Question: What about the inhibition [4] of the same compound?
Answer: 5%

Question: What does the source list for Nc1nc(N)nc(CN2c3ccccc3Sc3ccccc32)n1?
Answer: inhibition [1]: 16%; Activity [2]: 143 µM; inhibition [3]: 15%; inhibition [4]: 4%

Question: Which IC50 selectivity ratio (rat liver / P. carinii DHFR) [7] does the source give for Nc1ncc(CNc2cccc3ccccc23)c(N)n1 here?
Answer: 0.85

Question: And the Activity [2]?
Answer: 22.1 µM

Question: What about the inhibition [4] of the same compound?
Answer: 9%

Question: And the Ratio IC50 [8]?
Answer: 5.78

Question: Which Ratio IC50 [6] does the source give for Nc1ncc(CN2c3ccccc3CCc3ccccc32)c(N)n1 here?
Answer: 14.4

Question: And the IC50 selectivity ratio (rat liver / P. carinii DHFR) [7]?
Answer: 1.89

Question: And the Activity [2]?
Answer: 0.14 µM

Question: And the Ratio IC50 [8]?
Answer: 11.5

Question: What does the source list for Nc1nc(N)nc(CN2c3ccccc3CCc3ccccc32)n1?
Answer: inhibition [1]: 0%; Activity [2]: 140 µM; inhibition [3]: 10%; inhibition [4]: 9%

Question: With Nc1cc(OCCN2c3ccccc3C=Cc3ccccc32)nc(N)n1 as the compound, how does the inhibition [1] read?
Answer: 39%

Question: And the Ratio IC50 [6]?
Answer: > 51.4

Question: And the Activity [2]?
Answer: 3.35 µM

Question: What about the Ratio IC50 [8] of the same compound?
Answer: > 35.8

Question: Which Ratio IC50 [6] does the source give for CN(Cc1cnc(N)nc1N)c1cccc2ccccc12 here?
Answer: 209

Question: What about the IC50 selectivity ratio (rat liver / P. carinii DHFR) [7] of the same compound?
Answer: 4.79

Question: What about the Activity [2] of the same compound?
Answer: 3.49 µM

Question: What about the Ratio IC50 [8] of the same compound?
Answer: 52.7

Question: Which results are given for Cc1ccc(COc2ccc(C(=O)/C=C/c3cnc(N)nc3N)cc2)cc1?
Answer: inhibition [1]: 0%; Activity [2]: 117 µM; inhibition [5]: 2%; inhibition [3]: 10%; inhibition [4]: 4%

Question: With Nc1ncc(CSc2nc3ccccc3o2)c(N)n1 as the compound, how does the Ratio IC50 [6] read?
Answer: 22.5

Question: And the IC50 selectivity ratio (rat liver / P. carinii DHFR) [7]?
Answer: 14.5

Question: And the Activity [2]?
Answer: 160 µM

Question: And the Ratio IC50 [8]?
Answer: 3.25

Question: What does the source list for Nc1nc(N)c2nc(CN3c4ccccc4C=Cc4ccccc43)cnc2n1?
Answer: Ratio IC50 [6]: 367; Activity [2]: 0.043 µM; Ratio IC50 [8]: 102

Question: With Nc1ncc(COS(=O)(=O)c2ccc3ccccc3c2)c(N)n1 as the compound, how does the inhibition [1] read?
Answer: 0%

Question: And the IC50 selectivity ratio (rat liver / P. carinii DHFR) [7]?
Answer: > 15.7

Question: What about the Activity [2] of the same compound?
Answer: 124 µM

Question: What about the inhibition [3] of the same compound?
Answer: 13%

Question: And the inhibition [4]?
Answer: 15%
